Measurements pooled from the literature.
Target: Mitotic checkpoint serine/threonine-protein kinase BUB1 (BUB1, Homo sapiens, UniProt O43683)

Nc1ncc2c(n1)-c1c([nH]c3ccc(C#CC4CC4)cc13)CCCC2 — remaining binding (binding, competition with immobilised ligand; 1 µM): 78%
CCN1CCN(Cc2ccc(C(=O)Nc3ccc(C)c(Oc4ccc5c(c4)CC(=O)N5)c3)cc2C(F)(F)F)CC1 — remaining binding (binding, competition with immobilised ligand; 1 µM): 100%
CN(CCCC(F)(F)F)c1nccc(-c2cnn3ncccc23)n1 — remaining binding (binding; 1 µM): 91%
CN([C@@H]1CCc2c(CC(=O)O)c3ccccc3n2C1)S(=O)(=O)c1ccc(F)cc1 — remaining binding (cell-free assay, competition with immobilised ligand; 1 µM): 79%
C[C@H]1CCN(c2nccc(-c3cnn4ncccc34)n2)C1 — remaining binding (binding; 1 µM): 52%
CNC(=O)[C@@H]1CC[C@@H](n2c(-c3ccc4cnccc4c3)nc3ccc(C(=O)NCc4cccc(C(N)=O)c4)cc32)C1 — remaining binding (binding, competition with immobilised ligand; 1 µM): 100%
Cc1nc(Cc2cccc(C(F)(F)F)c2)sc1-c1ccc(C(N)=O)nc1 — remaining binding (cell-free assay, competition with immobilised ligand; 1 µM): 100%
O=C(Nc1c[nH]nc1C(=O)NC1CCNCC1)c1cc(F)cc(F)c1 — remaining binding (binding, competition with immobilised ligand; 1 µM): 100%
COc1ncc2cc3ccccc3nc2c1C#N — remaining binding (cell-free assay, competition with immobilised ligand; 5 µM): 92%
F[C@@H]1CCN(c2nccc(-c3cnn4ncccc34)n2)C1 — remaining binding (binding; 1 µM): 72%
C[C@@H]1CN(c2cc(-c3n[nH]c4ccc(OC5(C)CC5)cc34)ncn2)C[C@H](C)O1 — remaining binding (cell-free assay, competition with immobilised ligand; 0.1 µM): 84%
COc1cnc(Nc2cccc(S(N)(=O)=O)c2)nc1N1CCN(c2ccccc2)CC1 — remaining binding (binding, competition with immobilised ligand; 1 µM): 69%
CN(C)c1nccc(-c2cnc3ncccn23)n1 — remaining binding (binding; 1 µM): 78%
O=C(c1ccc(Nc2ncc(Cl)c(-c3cc4ccccc4s3)n2)cc1)N1CCC(N2CCCC2)CC1 — remaining binding (binding, competition with immobilised ligand; 1 µM): 53%
CCc1ccccc1C(=O)Nc1n[nH]c2c(C)c(F)c(C3C(C#N)=C(C)N(C)C(C)=C3C#N)cc12 — remaining binding (cell-free assay, competition with immobilised ligand; 1 µM): 100%
N[C@@H]1CCN(c2nccc(-c3cnn4ncccc34)n2)C1 — remaining binding (binding; 1 µM): 93%
O=C(NCCCN1CCOCC1)c1ccc(Nc2ncc(Cl)c(-c3ccc(Cl)s3)n2)cc1 — remaining binding (binding, competition with immobilised ligand; 1 µM): 80%
CNCc1ccccc1-c1csc([C@@H](C)Nc2nc(C)nc3cc(OC)c(OC)cc23)c1 — remaining binding (cell-free assay, competition with immobilised ligand; 1 µM): 100%
O=C(c1ccc(Nc2ncc(Cl)c(-c3ccc(Cl)s3)n2)cc1)N1CCC(N2CCCC2)CC1 — remaining binding (binding, competition with immobilised ligand; 1 µM): 65%
CN(C)c1nccc(-c2cnn3ncccc23)n1 — remaining binding (binding; 1 µM): 74%
O=C(N1CCS(=O)(=O)CC1)N1C[C@H](c2ccc(OC(F)(F)F)cc2)C[C@H](c2nc(C3CC3)no2)C1 — remaining binding (cell-free assay, competition with immobilised ligand; 1 µM): 100%
C=CC(=O)N1CCC(C(=O)NCC(=O)N2CCN(c3nc(-c4cnc(N)nc4C(F)F)nc(N4CCOCC4)n3)CC2)CC1 — remaining binding (binding, competition with immobilised ligand; 1 µM): 77%
